Source: PubChem (several laboratories)
ADAM10 inh: inhibitors of human ADAM10. AID 720582. inhibition, % at 7 µM. O14672. recombinant ADAM10, EDANS/DABCYL FRET peptide cleavage, 3 h. 0.62% of 370,000 active;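 active = inhibition above a per-campaign cutoff equal to the mean of compounds falling between control-based bounds plus 3 SD, cut at about 20% in these data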;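 also: 0% = DMSO wells while the 100% control is not disclosed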
Target sequence (O14672 214-748 limits assumed): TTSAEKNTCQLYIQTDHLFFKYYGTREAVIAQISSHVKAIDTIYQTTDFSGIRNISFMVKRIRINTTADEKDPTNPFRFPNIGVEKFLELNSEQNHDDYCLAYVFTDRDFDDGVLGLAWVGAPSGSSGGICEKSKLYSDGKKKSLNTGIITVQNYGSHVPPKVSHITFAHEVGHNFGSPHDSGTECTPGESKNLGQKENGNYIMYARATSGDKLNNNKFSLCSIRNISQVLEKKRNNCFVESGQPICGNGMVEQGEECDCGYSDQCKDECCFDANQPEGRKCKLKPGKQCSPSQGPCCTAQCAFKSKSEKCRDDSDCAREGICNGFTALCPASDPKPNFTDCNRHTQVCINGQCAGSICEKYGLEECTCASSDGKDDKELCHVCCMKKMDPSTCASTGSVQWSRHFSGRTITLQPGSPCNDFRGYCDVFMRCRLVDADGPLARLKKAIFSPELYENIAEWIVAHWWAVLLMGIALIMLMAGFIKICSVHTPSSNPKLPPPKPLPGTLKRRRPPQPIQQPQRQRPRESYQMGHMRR
NR2E3 ag-1: human photoreceptor-specific nuclear receptor agonism | Q9Y5X4 | CHO-S Gal4-NCOR/VP16-NR2E3 two-hybrid, luciferase | 0.35% of 360,000 active | inhibition of corepressor binding, % at 3.98 µM | AID 602229;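 active = inhibition above the mean of all tested compounds plus 3 SD, cut at about 70% in these data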;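 also: 0% = DMSO with NR2E3 transfected cells and 100% = cells lacking NR2E3 construct; higher means lower luciferase signal from less NR2E3 corepressor binding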
proKLK7 act: activators of human kallikrein-7 zymogen; P49862; purified proKLK7, EDANS-DABCYL substrate fluorescence; 100% is mature enzyme control, 0% vehicle; activation, % at 7 µM; 0.9% of 370,000 active; AID 652039;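 active = activation above the mean of all tested compounds plus 3 SD, computed per campaign excluding outliers beyond control limits, cut at about 13% in these data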
NR2E3 ag-2: agonists of human nuclear receptor NR2E3; Q9Y5X4; GST-NR2E3/biotin-RetCOR TR-FRET, 1536-well; inhibition of corepressor binding, % at 4.78 µM; 0.12% of 320,000 active; AID 2300;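 active = percent inhibition above the cutoff of mean plus 3 SD of all tested compounds, set per screening campaign, cut at about 20% in these data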;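 also: 0% = DMSO wells and 100% = biotin wells as full block of FRET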
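Assay system: NR2E3–RetCOR corepressor complex. Quantity: 1.35 nM GST-NR2E3. Buffer or medium: pH 7.5 Tris-based buffer. Reagent: biotinylated RetCOR corepressor at 7 nM final. Schedule: 5 h at 4 °C. Detection: TR-FRET, emission read at 617 and 671 nm. Replicates: one well per compound, singlicate testing.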
JMJD2C inh: inhibitors of human GASC-1 (JMJD2C) demethylase | 0.069% of 330,000 active | GST-JMJD2C(1-420) H3K9me3 demethylation, DELFIA europium | inhibition, % at 2.35 µM | AID 2099;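 active = more than half of a compound's replicate wells show inhibition beyond 50%, single wells judged on their own value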;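 also: signal counts dimethyl H3K9 product captured on neutravidin plate; 0% = median of DMSO wells and 100% = 0.3 times that DMSO median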
ADAM17 inh: inhibits human ADAM17; P78536; recombinant ADAM17, EDANS/DABCYL FRET peptide cleavage; inhibition, % at 6.95 µM; 0.83% of 370,000 active; AID 720648;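 active = inhibition above the mean of compounds lying between control limits plus 3 SD, set per campaign, cut at about 8.5% in these data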;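 also: 0% = DMSO-only wells as the low control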
ADAM10 ctr: inhibits human ADAM10 in ADAM17 exosite counter-screen; 47% of 2,900 active; recombinant ADAM10, EDANS/DABCYL FRET peptide cleavage, 3 h; inhibition, % at 6.95 µM; shares compounds with ADAM17 inh; AID 743256;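 active = mean inhibition over the triplicate runs exceeds the activity threshold set in the earlier primary screen, cut at about 20% in these data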;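 also: 0% = DMSO wells and 100% = marimastat wells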
ADAM17 confirm: human ADAM17 inhibition, confirmation; shares compounds with ADAM17 inh; recombinant ADAM17, EDANS/DABCYL QFRET peptide cleavage; inhibition, % at 6.95 µM; 65% of 2,900 active;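 active = mean inhibition across replicates above the hit cutoff set in the primary screen, cut at about 8.5% in these data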;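 also: 0% = DMSO wells and 100% = marimastat wells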
An asterisk follows results filed as active; i = inactive; · = not tested or not shown. An excerpt weighted towards active compounds, which were near 2.5% of everything screened.

SMILES	ADAM10 inh	NR2E3 ag-1	proKLK7 act	NR2E3 ag-2	JMJD2C inh	ADAM17 inh	ADAM10 ctr	ADAM17 confirm
CC(c1cccs1)N(Cc1ccco1)C(=O)Nc1ccc(Cl)c(Cl)c1 (stereo not drawn)	10	2	0	4	17	8.6*	-1	6
Oc1c(C(c2ccccn2)N2CCCCC2)cc(Cl)c2cccnc12 (stereo not drawn)	10	-15	-1	-1	-4	26*	9	27*
CC(C)C[C@H]1CNC(=S)N1C[C@H]1CCCN1C[C@H](Cc1ccccc1)N1C[C@H](Cc2ccc(O)cc2)N(CCc2ccccc2)C1=S	7	3	0	·	·	9.5*	14	9.5*
CCN(c1cccc(C(F)(F)F)c1)S(=O)(=O)c1ccc2c(c1)CCN2C(C)=O	11	6	0	-1	-5	8.7*	20*	11*
CN1C(=O)c2cccc3c(S(=O)(=O)Nc4ccccc4F)ccc1c23	-8	-27	3	-2	2	0	·	·
Cc1ccc(S(=O)(=O)N2CCC(C(=O)OCC(=O)N3CCCC(C)C3)CC2)cc1C (stereo not drawn)	3	0	0	-1	-3	-8	·	·
O=C(CCc1nc(-c2ccccc2)no1)NC1CCCCC1	3	29	0	1	0	9.0*	-5	2
C[C@@H]1COc2cc(N3CCC[C@H]3CO)ccc2S(=O)(=O)N1	-1	9	0	·	·	-1	·	·
C=CCNC(=S)NNC(=O)CSc1nc2ccccc2s1	5	-19	0	0	-1	11*	0	5
O=C(Nc1ccc(F)cc1)c1ccccc1Oc1ccc(C(F)(F)F)cc1[N+](=O)[O-]	17	-15	1	-2	-2	11*	23*	12*
OCOCCCn1c(C2CCCN2c2nc(-c3ccc(F)cc3)cs2)nc2cc(Cl)c(N3CCCCC3)cc21 (stereo not drawn)	15	15	-1	-3	0	10*	16	8.7*
Cc1cccc[n+]1CC(=O)/C=C1\N(C)c2ccccc2C1(C)C	2	-23	-1	4	19	4	·	·
COC(=O)[C@]12CCCCC=C1N(Cc1ccc(OC)cc1)C(=O)[C@@H]2CC(=O)NCc1cccs1	1	·	1	·	·	2	·	·
C(=C\c1ccccc1)/CN1CCN(C(c2cccc3ccccc23)c2nnnn2Cc2ccccc2)CC1 (stereo not drawn)	19	6	0	·	·	12*	23*	9.6*
O=C(OCC#CCSc1nnc(-c2ccc3ccccc3c2)o1)c1cccs1	4	·	·	·	·	1	·	·
COC(=O)[C@H]1C[C@]2(C(C=C(C)C)S(=O)(=O)c3ccccc3)c3ccccc3N[C@H]2N1 (stereo partly drawn)	2	·	·	·	·	-5	·	·
COc1ccc(C(=O)C2(C(=O)NCc3ccccc3)CC(c3ccccc3C(F)(F)F)=NO2)cc1 (stereo not drawn)	12	·	1	·	·	9.1*	22*	15*
Cc1cc(C)cc(CC(=O)N2CCC2(C)C(=O)NS(=O)(=O)c2cc(C)ccc2F)c1 (stereo not drawn)	-9	30	0	·	·	-5	·	·
CC1(C(=O)NS(=O)(=O)c2ccc(F)cc2F)CCN1C(=O)Cc1cccc2ccccc12 (stereo not drawn)	1	-8	0	·	·	0	·	·
C=C(C)CSc1nnc(-c2cc(-c3ccccc3)n[nH]2)n1N	-2	·	-1	·	·	0	·	·
CCC(C)c1ccccc1NC(=O)COC(=O)c1ccc2[nH]c3c(c2c1)CCCC3 (stereo not drawn)	2	-7	2	2	2	11*	-1	6
COc1cccc(C2C(C#N)=C(N)Oc3c2oc(CO)cc3=O)c1 (stereo not drawn)	-2	-6	1	0	-5	14*	6	11*
COCC(C)N1CC(O)=C(c2nc(-c3ccc(Cl)cc3)cs2)C1=N (stereo not drawn)	3	-7	1	2	6	-1	·	·
Cc1ccc2c(CN3CCN(CCO)CC3)cc(=O)oc2c1C	-6	-6	0	4	5	-4	·	·
CCCCC(CC)C(=O)Oc1ccc(O)c(C(C)(C)C)c1 (stereo not drawn)	14	14	0	-1	11	12*	16	7
SMILES	ADAM10 inh	NR2E3 ag-1	proKLK7 act	NR2E3 ag-2	JMJD2C inh	ADAM17 inh	ADAM10 ctr	ADAM17 confirm
COc1ccc(NC(=O)[C@H](C)NC(=O)[C@@H]2Cc3ccccc3CN2C(=O)OC(C)(C)C)cc1	5	-34	0	0	-9	3	·	·
CN(C)S(=O)(=O)Oc1cccc(C(=O)Nc2ccc(Cl)c(Cl)c2)c1	1	-44	0	2	27	9.2*	35*	20*
CCC/C(O)=C1\C(=O)CCCC1=NC(C)C(=O)O (stereo not drawn)	6	-9	0	0	14	10*	10	7
CCCCn1c(NC(=O)c2ccco2)c(S(=O)(=O)c2ccc(C)cc2)c2nc3ccccc3nc21	i	-18	-2	·	29	-313	·	·
O=C(NCC(=O)N(CC1CCCO1)C(C(=O)NC1CCCCC1)c1cccnc1)c1cccs1 (stereo not drawn)	-5	-4	0	0	4	-1	·	·
CCCNc1nc2c(c(=O)[nH]c(=O)n2C)n1CCC(C)C	4	0	0	2	2	8.8*	25*	13*
O=C(c1ccccc1)c1ccc(OCC(O)CNCc2ccc(F)cc2)cc1 (stereo not drawn)	4	5	1	·	-3	10*	3	3
COc1ccc(NC(=O)CSc2nnc(N)s2)cc1S(=O)(=O)N1CCCCC1	2	11	0	·	-11	1	·	·
Cc1ccc(C(=O)OCC(=O)Nc2cc(C(C)(C)C)no2)c(C)c1	10	12	-1	0	8	12*	33*	17*
CCCCCc1ccc(NC(=O)OCCN2C(=O)CCC23CCC(c2ccccc2)CC3)cc1 (stereo not drawn)	-1	·	1	·	·	2	·	·
CN(CC(=O)Nc1cccc(F)c1)C(=O)c1cn(-c2ccccc2)nc1-c1ccc(Cl)cc1	18	3	-1	-3	14	9.4*	28*	17*
Fc1cccc(CCN2C(=S)NC[C@@H]2Cc2ccccc2)c1	6	11	1	-2	-19	-1	·	·
COc1cc(/C=N/NC(=O)c2cc(-c3ccccc3OC(C)C)nc3ccccc23)ccc1O	17	4	-1	-2	-1	11*	17	15*
CCCC[C@@H]1CNCCN1CCc1cc(C(F)(F)F)cc(C(F)(F)F)c1	4	-8	0	2	-2	9.0*	0	0
